Source: ChEMBL document CHEMBL1944596, “7,8-dichloro-1-oxo-β-carbolines as a versatile scaffold for the development of potent and selective kinase inhibitors with unusual binding modes” (J Med Chem, 2012)

Legend:
[1] = target: Dual specificity protein kinase CLK4 (Homo sapiens) (UniProt Q9HAZ1); experiment: Binding affinity to CLK4 assessed as change in thermal denaturation at 10 uM by thermal stability shift assay
Summary of the method: (§1)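 Each compound was screened across a kinase panel by thermal stability shift assay. The read-out was the shift in protein melting temperature (ΔTm, in °C) relative to the unliganded kinase. A ΔTm of 4.0 °C served as the hit cutoff.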

[2] = target: Dual specificity protein kinase CLK1 (Homo sapiens) (UniProt P49759); experiment: Binding affinity to CLK1 assessed as change in thermal denaturation at 10 uM by thermal stability shift assay; summary of the method: as §1
[3] = target: T1, Serine/threonine-protein kinase haspin (Homo sapiens) (UniProt Q8TF76); experiment: Binding affinity to Haspin assessed as change in thermal denaturation at 10 uM by thermal stability shift assay; summary of the method: as §1
T1 sequence (whole entry): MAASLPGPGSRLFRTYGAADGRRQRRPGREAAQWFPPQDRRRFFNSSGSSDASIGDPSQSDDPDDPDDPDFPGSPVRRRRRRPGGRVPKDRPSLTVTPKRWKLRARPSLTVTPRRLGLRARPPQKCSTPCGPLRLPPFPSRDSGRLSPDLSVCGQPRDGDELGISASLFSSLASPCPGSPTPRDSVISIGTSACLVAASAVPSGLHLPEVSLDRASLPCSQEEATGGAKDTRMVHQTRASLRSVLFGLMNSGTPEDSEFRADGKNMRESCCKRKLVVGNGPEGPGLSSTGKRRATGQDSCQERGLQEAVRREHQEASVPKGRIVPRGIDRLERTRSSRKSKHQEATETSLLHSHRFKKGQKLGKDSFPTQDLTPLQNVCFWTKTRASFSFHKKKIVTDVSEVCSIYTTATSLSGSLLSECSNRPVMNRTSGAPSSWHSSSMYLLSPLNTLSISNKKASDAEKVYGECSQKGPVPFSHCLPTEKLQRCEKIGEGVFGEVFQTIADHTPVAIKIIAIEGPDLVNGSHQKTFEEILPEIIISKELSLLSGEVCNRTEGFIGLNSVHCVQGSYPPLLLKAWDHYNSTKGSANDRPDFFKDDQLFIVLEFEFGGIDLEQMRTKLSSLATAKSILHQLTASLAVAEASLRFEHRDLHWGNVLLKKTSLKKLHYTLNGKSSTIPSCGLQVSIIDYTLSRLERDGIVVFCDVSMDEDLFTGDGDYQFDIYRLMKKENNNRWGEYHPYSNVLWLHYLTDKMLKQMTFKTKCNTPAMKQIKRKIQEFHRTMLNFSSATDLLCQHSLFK

[4] = target: T2, Serine/threonine-protein kinase 17B (Homo sapiens) (UniProt O94768); experiment: Binding affinity to DRAK2 assessed as change in thermal denaturation at 10 uM by thermal stability shift assay; summary of the method: as §1
T2 sequence (whole entry): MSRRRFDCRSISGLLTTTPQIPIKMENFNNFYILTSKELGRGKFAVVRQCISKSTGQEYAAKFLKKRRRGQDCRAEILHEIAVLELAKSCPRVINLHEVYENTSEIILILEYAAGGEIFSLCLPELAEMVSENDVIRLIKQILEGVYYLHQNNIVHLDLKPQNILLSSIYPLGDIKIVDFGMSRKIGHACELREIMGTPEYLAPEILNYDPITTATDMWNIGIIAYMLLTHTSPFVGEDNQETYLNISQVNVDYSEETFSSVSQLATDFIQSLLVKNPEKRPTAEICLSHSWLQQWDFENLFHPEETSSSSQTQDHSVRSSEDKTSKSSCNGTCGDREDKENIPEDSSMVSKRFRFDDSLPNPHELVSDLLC

[5] = target: Protein kinase C gamma type (Homo sapiens) (UniProt P05129); experiment: Binding affinity to PKCgamma assessed as change in thermal denaturation at 10 uM by thermal stability shift assay; summary of the method: as §1
[6] = target: Serine/threonine-protein kinase pim-2 (Homo sapiens, UniProt Q9P1W9); experiment: Binding affinity to PIM2 assessed as change in thermal denaturation at 10 uM by thermal stability shift assay; summary of the method: as §1
[7] = target: Serine/threonine-protein kinase 33 (Homo sapiens) (UniProt Q9BYT3); experiment: Binding affinity to STK33 assessed as change in thermal denaturation at 10 uM by thermal stability shift assay; summary of the method: as §1
[8] = target: Casein kinase II subunit alpha' (Homo sapiens) (UniProt P19784); experiment: Binding affinity to CK2alpha2 assessed as change in thermal denaturation at 10 uM by thermal stability shift assay; summary of the method: as §1
[9] = Binding affinity to RSK4beta assessed as change in thermal denaturation at 10 uM by thermal stability shift assay; summary of the method: as §1
[10] = target: Glycogen synthase kinase-3 beta (Homo sapiens) (UniProt P49841); experiment: Binding affinity to GSK3-beta assessed as change in thermal denaturation at 10 uM by thermal stability shift assay; summary of the method: as §1
[11] = target: Serine/threonine-protein kinase pim-1 (Homo sapiens, UniProt P11309); experiment: Binding affinity to PIM1 assessed as change in thermal denaturation at 10 uM by thermal stability shift assay; summary of the method: as §1
[12] = target: T3, Dual specificity tyrosine-phosphorylation-regulated kinase 2 (Homo sapiens) (UniProt Q92630); experiment: Binding affinity to DYRK2 assessed as change in thermal denaturation at 10 uM by thermal stability shift assay; summary of the method: as §1
T3 sequence (whole entry): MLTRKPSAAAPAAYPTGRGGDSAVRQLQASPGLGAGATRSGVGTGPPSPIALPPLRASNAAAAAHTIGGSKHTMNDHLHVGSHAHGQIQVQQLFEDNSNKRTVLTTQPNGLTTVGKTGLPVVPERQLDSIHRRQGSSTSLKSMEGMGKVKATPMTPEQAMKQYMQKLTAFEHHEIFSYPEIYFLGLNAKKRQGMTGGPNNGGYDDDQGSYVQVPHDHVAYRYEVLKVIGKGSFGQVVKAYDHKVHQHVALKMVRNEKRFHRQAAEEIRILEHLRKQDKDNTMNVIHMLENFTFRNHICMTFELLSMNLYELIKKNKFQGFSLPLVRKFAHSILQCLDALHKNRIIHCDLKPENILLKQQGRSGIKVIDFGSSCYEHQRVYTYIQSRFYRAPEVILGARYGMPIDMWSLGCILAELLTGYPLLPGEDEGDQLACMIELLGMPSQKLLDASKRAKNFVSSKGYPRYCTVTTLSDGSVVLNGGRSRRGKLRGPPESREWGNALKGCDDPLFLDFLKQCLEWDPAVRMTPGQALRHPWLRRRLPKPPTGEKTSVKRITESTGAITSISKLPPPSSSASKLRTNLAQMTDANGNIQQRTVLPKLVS

Chain of Serine/threonine-protein kinase 33 (Homo sapiens) (Q9BYT3 whole entry, looked up): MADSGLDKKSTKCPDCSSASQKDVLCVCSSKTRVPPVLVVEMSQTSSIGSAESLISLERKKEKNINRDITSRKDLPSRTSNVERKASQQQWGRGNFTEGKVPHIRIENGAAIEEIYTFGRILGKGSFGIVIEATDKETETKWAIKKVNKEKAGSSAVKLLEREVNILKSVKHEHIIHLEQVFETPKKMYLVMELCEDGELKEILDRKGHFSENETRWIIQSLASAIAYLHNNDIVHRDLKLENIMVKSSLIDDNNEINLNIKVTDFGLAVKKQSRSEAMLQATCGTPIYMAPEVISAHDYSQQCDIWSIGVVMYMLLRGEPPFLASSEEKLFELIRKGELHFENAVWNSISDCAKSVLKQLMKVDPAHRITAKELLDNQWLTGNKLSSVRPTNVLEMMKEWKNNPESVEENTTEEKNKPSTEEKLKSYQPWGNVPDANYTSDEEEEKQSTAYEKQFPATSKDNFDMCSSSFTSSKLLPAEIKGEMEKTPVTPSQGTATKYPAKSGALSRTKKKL
Chain of Serine/threonine-protein kinase pim-1 (P11309 whole entry, looked up): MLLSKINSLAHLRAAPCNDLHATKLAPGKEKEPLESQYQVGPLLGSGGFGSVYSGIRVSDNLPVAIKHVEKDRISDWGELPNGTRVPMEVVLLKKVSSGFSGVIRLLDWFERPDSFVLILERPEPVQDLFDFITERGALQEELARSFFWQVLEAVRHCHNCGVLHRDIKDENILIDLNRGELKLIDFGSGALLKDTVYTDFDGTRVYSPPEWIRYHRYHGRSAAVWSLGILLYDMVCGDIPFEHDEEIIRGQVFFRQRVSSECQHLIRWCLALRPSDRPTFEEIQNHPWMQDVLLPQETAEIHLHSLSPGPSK
Chain of Dual specificity protein kinase CLK1 (Homo sapiens) (P49759 whole entry, looked up): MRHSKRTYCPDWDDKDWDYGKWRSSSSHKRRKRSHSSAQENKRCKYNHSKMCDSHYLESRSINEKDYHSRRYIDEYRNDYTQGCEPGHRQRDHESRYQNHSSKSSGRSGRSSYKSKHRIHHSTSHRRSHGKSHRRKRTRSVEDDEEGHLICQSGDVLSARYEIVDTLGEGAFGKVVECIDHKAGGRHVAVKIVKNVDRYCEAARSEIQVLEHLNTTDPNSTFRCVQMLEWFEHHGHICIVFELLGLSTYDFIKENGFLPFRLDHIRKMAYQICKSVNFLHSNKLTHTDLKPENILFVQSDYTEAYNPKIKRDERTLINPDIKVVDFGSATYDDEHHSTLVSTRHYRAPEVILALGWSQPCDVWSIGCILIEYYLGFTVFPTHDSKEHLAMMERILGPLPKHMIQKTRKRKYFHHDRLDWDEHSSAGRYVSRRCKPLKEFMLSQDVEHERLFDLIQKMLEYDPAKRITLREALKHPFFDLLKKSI
Chain of Serine/threonine-protein kinase pim-2 (Q9P1W9 whole entry, looked up): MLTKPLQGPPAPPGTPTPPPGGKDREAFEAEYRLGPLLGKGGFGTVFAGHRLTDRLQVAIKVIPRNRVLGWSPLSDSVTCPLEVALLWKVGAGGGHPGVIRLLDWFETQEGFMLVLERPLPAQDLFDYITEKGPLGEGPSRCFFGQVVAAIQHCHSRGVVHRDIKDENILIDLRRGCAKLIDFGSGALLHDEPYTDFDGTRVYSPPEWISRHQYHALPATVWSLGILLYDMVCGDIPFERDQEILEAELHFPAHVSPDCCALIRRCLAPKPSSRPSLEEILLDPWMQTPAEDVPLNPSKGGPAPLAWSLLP
Chain of Glycogen synthase kinase-3 beta (Homo sapiens) (P49841 whole entry, looked up): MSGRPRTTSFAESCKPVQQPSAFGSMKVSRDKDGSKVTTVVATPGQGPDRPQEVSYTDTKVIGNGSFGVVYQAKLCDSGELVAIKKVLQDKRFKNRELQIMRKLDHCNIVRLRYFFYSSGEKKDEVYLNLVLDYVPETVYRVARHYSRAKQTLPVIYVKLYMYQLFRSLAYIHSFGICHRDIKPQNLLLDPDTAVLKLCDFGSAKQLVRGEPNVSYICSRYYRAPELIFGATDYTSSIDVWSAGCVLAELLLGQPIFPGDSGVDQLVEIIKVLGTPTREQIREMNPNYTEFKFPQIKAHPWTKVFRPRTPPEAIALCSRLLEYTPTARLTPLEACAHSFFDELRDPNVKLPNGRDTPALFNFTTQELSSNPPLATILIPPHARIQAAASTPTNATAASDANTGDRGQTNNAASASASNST
Chain of Dual specificity protein kinase CLK4 (Homo sapiens) (Q9HAZ1 whole entry, looked up): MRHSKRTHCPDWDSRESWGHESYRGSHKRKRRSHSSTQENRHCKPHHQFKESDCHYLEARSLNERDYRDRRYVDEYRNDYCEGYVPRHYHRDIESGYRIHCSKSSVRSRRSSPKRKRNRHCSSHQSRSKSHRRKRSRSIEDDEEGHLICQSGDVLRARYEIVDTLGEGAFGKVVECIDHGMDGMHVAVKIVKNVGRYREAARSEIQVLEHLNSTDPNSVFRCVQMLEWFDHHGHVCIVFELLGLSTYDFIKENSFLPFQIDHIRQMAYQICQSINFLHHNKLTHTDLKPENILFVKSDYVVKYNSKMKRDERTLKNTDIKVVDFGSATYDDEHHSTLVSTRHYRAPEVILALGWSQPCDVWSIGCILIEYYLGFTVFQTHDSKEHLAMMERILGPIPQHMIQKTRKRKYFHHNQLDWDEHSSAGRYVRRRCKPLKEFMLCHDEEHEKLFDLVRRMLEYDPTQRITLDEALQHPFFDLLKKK
Chain of Casein kinase II subunit alpha' (Homo sapiens) (P19784 whole entry, looked up): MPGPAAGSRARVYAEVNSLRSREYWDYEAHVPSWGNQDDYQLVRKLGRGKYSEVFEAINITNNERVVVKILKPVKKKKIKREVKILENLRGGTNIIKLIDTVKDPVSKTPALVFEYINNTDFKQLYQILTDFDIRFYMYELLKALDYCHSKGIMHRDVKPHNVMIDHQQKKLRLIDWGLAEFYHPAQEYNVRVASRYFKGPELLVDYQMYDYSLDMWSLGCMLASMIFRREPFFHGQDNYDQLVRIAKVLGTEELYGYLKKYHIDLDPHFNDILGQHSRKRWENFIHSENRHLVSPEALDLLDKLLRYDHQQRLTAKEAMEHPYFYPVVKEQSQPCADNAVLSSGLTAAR

Row | SMILES | ΔTm [1] | ΔTm [2] | ΔTm [3] | ΔTm [4] | ΔTm [5] | ΔTm [6] | ΔTm [7] | ΔTm [8] | ΔTm [9] | ΔTm [10] | ΔTm [11] | ΔTm [12]
1 | Cn1c2c(c3ccc(Cl)c(Cl)c31)C(C#N)C(C)(C)NC2=O (configuration not stated) | 4.3 °C | 6.4 °C | 0.9 °C | 4.8 °C | 1.7 °C | 3.6 °C | 2.2 °C | 2.1 °C | 2.3 °C | 5.6 °C | 5.7 °C | 2 °C
2 | CCN1CCC2(CC1)NC(=O)c1c(c3ccc(Cl)c(Cl)c3n1C)C2C#N (racemic) | 1.8 °C | 4 °C | 2.6 °C | 1.1 °C | 4.5 °C | 3.9 °C | 2.1 °C | 1.8 °C | 0.2 °C | 1.5 °C | 7.4 °C | 0.9 °C
3 | N#CC1c2c([nH]c3c(Cl)c(Cl)ccc23)C(=O)NC12CCCCC2 (racemic) | 5.7 °C | 5.4 °C | 0 °C | 2.3 °C | 1.3 °C | 1.4 °C | 0.5 °C | 1.2 °C | -0.2 °C | 2.6 °C | 4.9 °C | 1.4 °C
4 | Cn1c2c(Cl)c(Cl)ccc2c2cc[nH]c(=O)c21 | 3.2 °C | 4.6 °C | 3.4 °C | 3.6 °C | 1.2 °C | 2.9 °C | 2.3 °C | 2 °C | 4 °C | 1.4 °C | 4 °C | 4.1 °C
5 | Cn1c2c(c3ccc(Cl)c(Cl)c31)C(C#N)C1(CCNCC1)NC2=O (racemic) | 4.6 °C | 7 °C | 5.6 °C | 3.4 °C | 6.1 °C | 6.5 °C | 5.9 °C | 4.2 °C | 0.8 °C | 3.9 °C | 10.7 °C | 3.6 °C
6 | CCC1(CC)NC(=O)c2c(c3ccc(Cl)c(Cl)c3n2C)C1C#N (configuration not stated) | 2.8 °C | 3.5 °C | 0.4 °C | 2.9 °C | 0.8 °C | 2 °C | 0.6 °C | 1 °C | -0.1 °C | 2 °C | 3.3 °C | 0.6 °C
7 | Cn1c2c(c3ccc(Cl)c(Cl)c31)C(C#N)C1(CCN(C(=O)OC(C)(C)C)CC1)NC2=O (racemic) | 0 °C | 0.5 °C | 0.3 °C | 0 °C | 0.2 °C | -0.2 °C | 0.3 °C | 0.3 °C | -0.4 °C | -0.2 °C | 0.8 °C | 0.3 °C
8 | CC(=O)NCC1c2c(n(C)c3c(Cl)c(Cl)ccc23)C(=O)NC1(C)C (racemic) | 1.4 °C | 2.6 °C | 0.3 °C | 1.6 °C | 0 °C | 0.7 °C | 0.3 °C | 1 °C | 0.4 °C | 0.2 °C | 1.1 °C | 0.9 °C
9 | Cn1c2c(Cl)c(Cl)ccc2c2cc(N)[nH]c(=O)c21 | 2.1 °C | 5.9 °C | 2.7 °C | 3 °C | 0.2 °C | 3 °C | 0.4 °C | 3 °C | 1.2 °C | 2.9 °C | 4 °C | 2.4 °C
10 | CC1(C)NC(=O)c2[nH]c3c(Cl)c(Cl)ccc3c2C1C#N (configuration not stated) | 4.9 °C | 5.3 °C | 0.3 °C | 2.1 °C | 0.7 °C | 2.3 °C | 1.1 °C | 1.9 °C | 0.1 °C | 4.7 °C | 3.5 °C | 1.3 °C
11 | Cn1c2c(c3ccc(Cl)c(Cl)c31)C(CN)C(C)(C)NC2=O (racemic) | 2.8 °C | 5.1 °C | 1.8 °C | 6.4 °C | 1.7 °C | 3.2 °C | 0.9 °C | 0.5 °C | 0.7 °C | 0.6 °C | 3.6 °C | 0.2 °C
12 | Cn1c2c(c3ccc(Cl)c(Cl)c31)C(C#N)C1(CCCC1)NC2=O (configuration not stated) | 3.3 °C | 4.8 °C | 0.1 °C | 2.6 °C | 0.5 °C | 1.6 °C | 0.2 °C | 1 °C | 0.1 °C | 2.5 °C | 3.8 °C | 0.7 °C
13 | CN1CCC2(CC1)NC(=O)c1c(c3ccc(Cl)c(Cl)c3n1C)C2C#N (racemic) | 2.1 °C | 5.7 °C | 3.4 °C | 1.2 °C | 3.9 °C | 5.2 °C | 2.2 °C | 2.7 °C | 0.2 °C | 2.2 °C | 7.7 °C | 1.3 °C
14 | Cn1c2c(c3ccc(Cl)c(Cl)c31)C(C#N)C1(CCOCC1)NC2=O (configuration not stated) | 2.8 °C | 4.6 °C | 1.1 °C | 1.7 °C | 1 °C | 2.2 °C | 0.7 °C | 1 °C | 0 °C | 3.4 °C | 4.8 °C | 1 °C
15 | Cn1c2c(Cl)c(Cl)ccc2c2cn[nH]c(=O)c21 | 0.9 °C | 3.9 °C | 3.2 °C | 2.2 °C | 1.2 °C | 1.6 °C | 1.2 °C | 2.1 °C | 1.4 °C | 4.6 °C | 1.6 °C | 1.6 °C
16 | Cn1c2c(c3ccccc31)C(C#N)C(C)(C)NC2=O (configuration not stated) | 1.4 °C | 2.4 °C | 1.7 °C | 0.3 °C | 0.4 °C | -0.2 °C | 1 °C | 0.7 °C | 0.1 °C | 1.8 °C | 0.9 °C | 0.5 °C
